Source: PMC7115534 (Peptides, 2009)
Converted amounts (≈) assume the structure as drawn. Like-named read-outs stand apart in the source and are kept apart here. Where a SMILES comes first, the peptide text is derived from it. The star is where a group is joined. Cbz = O=C(OCc1ccccc1)*; CH2F = FC*

What was measured:
Influenza B = test: Anti-influenza B activity in MDCK cells; assay type: cell-based; details: Influenza B virus
Reovirus-1 = test: Antiviral activity in Vero cells, reovirus-1; assay type: cell-based; details: read-out: EC50 Reovirus-1
Sindbis virus = test: Antiviral activity in Vero cells, Sindbis virus; assay type: cell-based; details: read-out: EC50 Sindbis virus
MDCK cells = details: microscopic alteration of cell morphology
Vero cells = details: microscopic alteration of cell morphology
L929 cells = test: Effect of carbohydrates and caspase inhibitors on CML-induced L929 cell death; assay type: cell-based, murine; details: 24 h; for effect of caspase inhibitor on CML-induced L929 apoptosis: 20 μM, 1 h prior to CML; for effect of carbohydrate pre-incubation on CML-induced L929 cell death: 1 pM CML pre-incubated with sugar at 37 °C for 30 min, MTT
How it was run: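 Murine L929 fibroblasts in DMEM with 10% FBS and nonessential amino acids at 37 °C, 5% CO2, were seeded at 1 × 10^5 cells/well for 24 h. Caspase inhibitors (pan-caspase z-VAD-fmk, caspase-3 z-DEVD-fmk, caspase-8 z-IETD-fmk; 20 μmol/l) were added 1 h before lectin, then cells were incubated 24 h. MTT was read at 490 nm as % growth inhibition versus control and blank; n = 5.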

[1] = test system: Clematis montana lectin (CML); test: Hemagglutination inhibition assay; assay type: biochemical
How it was run: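 Sugars were serially diluted 2-fold and mixed with an equal volume of lectin at 8 hemagglutination units. After 30 min at room temperature, 2% rabbit erythrocyte suspension was added in U-bottom wells. Plates were read after 1 h. The endpoint was the minimum sugar concentration in the final mixture giving complete inhibition; lectin dilutions were made in 0.15 M NaCl.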

in vitro = details: dog
Para-influenza-3 virus = test: Antiviral activity in Vero cells, para-influenza-3; assay type: cell-based; details: read-out: EC50 Para-influenza-3 virus
Punta Toro virus = test: Antiviral activity in Vero cells, Punta Toro virus; assay type: cell-based; details: read-out: EC50 Punta Toro virus
HIV-1 (IIIB) = details: CEM cells; cited from earlier work
HIV-2 (strain ROD) = details: CEM cells; cited from earlier work
[2] = read-out: Antiviral EC50 Influenza B MTS
[3] = read-out: Antiviral EC50 Influenza B Visual CPE Score

## NC(=O)c1ncn([C@@H]2O[C@H](CO)[C@@H](O)[C@H]2O)n1 [Ribavirin]
Influenza B; [2]
  EC50: 4.3 µM
Influenza B; [3]
  EC50: 9 µM
Reovirus-1
  EC50: 250 µM
Sindbis virus
  EC50: > 250 µM
MDCK cells
  Cytotoxicity Minimum cytotoxic concentration: >100 µM
Vero cells
  Minimum cytotoxic concentration: >250 µM

## COC(=O)CC[C@H](NC(=O)[C@H](CC(=O)OC)NC(=O)OCc1ccccc1)C(=O)N[C@H](C(=O)N[C@@H](CC(=O)OC)C(=O)CF)C(C)C [z-DEVD-fmk]
L929 cells
  effect of caspase inhibitor on CML-induced L929 apoptosis: partially blocked apoptosis

## thyroglobulin: a glycoprotein
[1]
  inhibition of CML agglutination of rabbit erythrocytes (in words): inhibited the agglutination

## CCC(CC)O[C@@H]1C=C(C(=O)O)C[C@H](N)[C@H]1NC(C)=O [Oseltamivir Carboxylate]
Influenza B; [2]
  EC50: 15 µM
Influenza B; [3]
  EC50: 8 µM
MDCK cells
  Cytotoxicity Minimum cytotoxic concentration: >100 µM
In vitro
  CC50: > 100 µM

## CC[C@H](C)[C@H](NC(=O)OCc1ccccc1)C(=O)N[C@@H](CCC(=O)OC)C(=O)N[C@H](C(=O)N[C@@H](CC(=O)OC)C(=O)CF)[C@@H](C)O [z-IETD-fmk] (Cbz-IE(OMe)TD(OMe)-CH2F)
L929 cells
  effect of caspase inhibitor on CML-induced L929 apoptosis: partially blocked apoptosis

## OC[C@H]1O[C@H](O[C@H]2[C@H](O)[C@@H](CO)OC(O)[C@H]2O)[C@@H](O)[C@@H](O)[C@@H]1O (stereo partly drawn) [Man-a(1,3)-Man]
[1]
  inhibition of CML agglutination of rabbit erythrocytes (in words): slightly inhibitory

## CC(N)C12CC3CC(CC(C3)C1)C2 (stereo not drawn) [Rimantadine]
Influenza B; [2]
  EC50: > 200 µM
Influenza B; [3]
  EC50: > 200 µM
MDCK cells
  Cytotoxicity Minimum cytotoxic concentration: 1000 µM
In vitro
  CC50: 525 µM

## Nc1ncnc2c1ncn2C[C@H](O)CO [(S)-DHPA]
Para-influenza-3 virus
  EC50: > 250 µM
Reovirus-1
  EC50: > 250 µM
Sindbis virus
  EC50: > 250 µM
Punta Toro virus
  EC50: > 250 µM
Vero cells
  Minimum cytotoxic concentration: >250 µM

## NC12CC3CC(CC(C3)C1)C2 [Amantadine]
Influenza B; [2]
  EC50: > 1000 µM
Influenza B; [3]
  EC50: > 1000 µM
MDCK cells
  Cytotoxicity Minimum cytotoxic concentration: >1000 µM
In vitro
  CC50: > 1000 µM

## Scilla campanulata agglutinin [SCA]
HIV-1 (IIIB)
  EC50 HIV-1: 4.6 µg/mL
HIV-2 (strain ROD)
  EC50 HIV-2: 8 µg/mL

## OC[C@H]1O[C@H](O[C@@H]2C(O)O[C@H](CO)[C@@H](O)[C@@H]2O)[C@@H](O)[C@@H](O)[C@@H]1O (stereo partly drawn) [Man-a(1,2)-Man]
[1]
  inhibition of CML agglutination of rabbit erythrocytes (in words): slightly inhibitory

## Lycoris radiate agglutinin [LRA]
HIV-1 (IIIB)
  EC50 HIV-1: 0.79 µg/mL
HIV-2 (strain ROD)
  EC50 HIV-2: 0.59 µg/mL

## OC[C@H]1O[C@H](OC[C@H]2OC(O)[C@@H](O)[C@@H](O[C@H]3O[C@H](CO)[C@@H](O)[C@H](O)[C@@H]3O)[C@@H]2O)[C@@H](O)[C@@H](O)[C@@H]1O (stereo partly drawn) [Man-a(1,3:1,6)-mannotriose]
[1]; complete inhibition of 8 hemagglutination units of CML, rabbit erythrocytes
  Minimum inhibitory concentration (MIC): 2500 µM (≈ 1260 µg/mL)
L929 cells
  effect of carbohydrate pre-incubation on CML-induced L929 cell death: the cell inhibitory ratio was abruptly decreased

## Galanthus nivalis agglutinin [GNA]
HIV-1 (IIIB)
  EC50 HIV-1: 0.92 µg/mL
HIV-2 (strain ROD)
  EC50 HIV-2: 0.78 µg/mL

## OC[C@H]1O[C@H](OC[C@H]2OC(O)[C@@H](O)[C@@H](O)[C@@H]2O)[C@@H](O)[C@@H](O)[C@@H]1O (stereo partly drawn) [Man-a(1,6)-Man]
[1]
  inhibition of CML agglutination of rabbit erythrocytes (in words): slightly inhibitory
L929 cells
  effect of carbohydrate pre-incubation on CML-induced L929 cell death: slightly more effective inhibitor than Man-a(1,3:1,6)-mannotriose

## COC(=O)C[C@H](NC(=O)[C@H](C)NC(=O)[C@@H](NC(=O)OCc1ccccc1)C(C)C)C(=O)CF [z-VAD-fmk] (Cbz-Val-Ala-Asp(OMe)-CH2F)
L929 cells
  effect of caspase inhibitor on CML-induced L929 apoptosis: partially blocked apoptosis
